Test results from ChEMBL document CHEMBL3091318, “Potent and broad-spectrum antibacterial activity of indole-based bisamidine antibiotics: synthesis and SAR of novel analogs of MBX 1066 and MBX 1090” (2013).

Key:
Assay type in all cases: functional
[1] = tested on: Acinetobacter baumannii; assay: Antimicrobial activity against Acinetobacter baumannii ATCC 19606 after 16 to 20 hrs by broth microdilution method
In short: (§1)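 CLSI broth microdilution. Log-phase cultures grown in cation-adjusted Mueller–Hinton broth and seeded at 1×10^5 CFU/mL. Plates incubated at 37 °C with shaking for 16–20 h. DMSO stocks of compound were diluted into medium to 1% DMSO final. Growth was read as OD600. MIC (μg/ml) is the lowest concentration with no apparent growth, averaged over at least 3 assays.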

[2] = tested on: Pseudomonas aeruginosa; assay: Selectivity ratio of MIC for efflux pump-positive Pseudomonas aeruginosa PAO1 ATCC BAA-47 to MIC for efflux pump mexAB-oprM-deficient Pseudomonas aeruginosa PAO1
[3] = tested on: Bacillus anthracis; assay: Antimicrobial activity against Bacillus anthracis Sterne after 16 to 20 hrs by broth microdilution method
In short: (§2)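 CLSI broth microdilution. Log-phase cultures in cation-adjusted Mueller–Hinton broth were seeded at 1×10^5 CFU/mL and incubated at 37 °C with shaking for 16–20 h. Compounds were diluted from DMSO stocks to a final 1% DMSO. Growth was read as OD600, and MIC was taken as the lowest concentration with no apparent growth. At least 3 runs were done, and the average MIC is reported in μg/ml.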

[4] = tested on: Staphylococcus aureus; assay: Antimicrobial activity against Staphylococcus aureus ATCC 25923 after 16 to 20 hrs by broth microdilution method; in short: as §2
[5] = tested on: Escherichia coli; assay: Selectivity ratio of MIC for efflux pump-positive Escherichia coli K-12 to MIC for TolC efflux-deficient Escherichia coli K-12
[6] = tested on: Haemophilus influenzae; assay: Antimicrobial activity against Haemophilus influenzae ATCC 10211 after 16 to 20 hrs by broth microdilution method
In short: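 Broth microdilution per CLSI in Haemophilus Test Medium at 37 °C under 5% CO₂ for 16–20 h, seeded at 1×10^5 CFU/mL. Compound was added from DMSO stocks to 1% DMSO final. Growth was read as OD600. MIC (μg/ml) is the lowest concentration without apparent growth, averaged from at least 3 runs.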

[7] = tested on: Enterococcus faecalis; assay: Antimicrobial activity vancomycin-resistant Enterococcus faecalis ATCC 51575 after 16 to 20 hrs by broth microdilution method; in short: as §2
[8] = tested on: Klebsiella pneumoniae; assay: Antimicrobial activity against Klebsiella pneumoniae ATCC 13882 after 16 to 20 hrs by broth microdilution method; in short: as §1
[9] = tested on: Pseudomonas aeruginosa; assay: Antimicrobial activity against efflux pump mexAB-oprM-deficient Pseudomonas aeruginosa PAO1 after 16 to 20 hrs by broth microdilution method; in short: as §1
[10] = tested on: Escherichia coli; assay: Antimicrobial activity against TolC efflux-deficient Escherichia coli K-12 after 16 to 20 hrs by broth microdilution method; in short: as §1
[11] = tested on: Escherichia coli; assay: Antimicrobial activity against efflux pump-positive Escherichia coli K-12 after 16 to 20 hrs by broth microdilution method; in short: as §1
[12] = tested on: Staphylococcus aureus; assay: Antimicrobial activity methicillin-resistant against Staphylococcus aureus clinical isolate 1094 after 16 to 20 hrs by broth microdilution method
[13] = tested on: Enterococcus faecalis; assay: Antimicrobial activity Enterococcus faecalis ATCC 29212 after 16 to 20 hrs by broth microdilution method; in short: as §1
[14] = tested on: Pseudomonas aeruginosa; assay: Antimicrobial activity against efflux pump-positive Pseudomonas aeruginosa PAO1 ATCC BAA-47 after 16 to 20 hrs by broth microdilution method; in short: as §1
[15] = tested on: Escherichia coli; assay: Ratio of MBX 1066 MIC to compound MIC for Escherichia coli K-12 after 16 to 20 hrs by broth microdilution method
[16] = tested on: Pseudomonas aeruginosa; assay: Ratio of MBX 1066 MIC to compound MIC for Pseudomonas aeruginosa PAO1 ATCC BAA-47 after 16 to 20 hrs by broth microdilution method

SMILES	MIC [1] [µg/mL]	Ratio [2]	MIC [3] [µg/mL]	MIC [4] [µg/mL]	Ratio [5]	MIC [6] [µg/mL]	MIC [7] [µg/mL]	MIC [8] [µg/mL]	MIC [9] [µg/mL]	MIC [10] [µg/mL]	MIC [11] [µg/mL]	MIC [12] [µg/mL]	MIC [13] [µg/mL]	MIC [14] [µg/mL]	Ratio [15]	Ratio [16]
O=C(O)C(F)(F)F.c1cc2cc(-c3ccc(-c4cc5ccc(C6=NCCN6)cc5[nH]4)cc3)[nH]c2cc1C1=NCCN1	> 80	6	0.31	0.16	8	0.63	0.16	0.31	1.25	0.16	1.25	0.16	0.16	7.5		
O=C(O)C(F)(F)F.c1cc2cc(-c3ccc(-c4cc5ccc(C6=NCCCN6)cc5[nH]4)cc3)[nH]c2cc1C1=NCCCN1	2.5		0.08	0.08		0.31	0.08	0.31	0.31	0.16	0.16	0.08	0.08	0.31	10	>20
